Bioassay records: PubChem BioAssay, several laboratories
LANA-H2B inh – blocks KSHV LANA binding to histone H2A/H2B | Q9QR71 | cell-free LANA-H2A/H2B peptide, fluorescence polarization | inhibition, % (no concentration beside the values) | hit rate 0.6% among 320,000; in the data active means inhibition mostly above about 10%, no sharp cut-off; inactive means mostly below about 6.7%
TAAR1 agonist – human TAAR1 agonism; Q96RJ0; CHO RD-HGA16 TAAR1, Fluo-8 calcium fluorescence; vehicle wells 0%, saturating PEA agonist 100%; activation, % at 3 µM; hit rate 0.99% among 360,000;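 active means activation above the mean activation of all test compounds in the run plus 3 SD, cut at about 38% in these data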
Target sequence (Q96RJ0 whole entry, looked up): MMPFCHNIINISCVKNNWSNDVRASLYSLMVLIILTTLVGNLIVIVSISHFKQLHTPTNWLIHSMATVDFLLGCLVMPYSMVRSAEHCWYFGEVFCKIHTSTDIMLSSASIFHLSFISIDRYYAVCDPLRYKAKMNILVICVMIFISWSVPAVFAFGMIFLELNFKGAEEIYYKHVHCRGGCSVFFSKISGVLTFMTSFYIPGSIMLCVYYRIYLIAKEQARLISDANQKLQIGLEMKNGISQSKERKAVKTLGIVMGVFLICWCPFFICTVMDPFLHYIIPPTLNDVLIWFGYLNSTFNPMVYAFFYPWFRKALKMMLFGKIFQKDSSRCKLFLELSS
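Benchmarks: low control DMSO, high control PEA (EC100); System: CHO RD-HGA16 cells carrying human TAAR1 plus Gα16; Detection: Fluo-8 fluorescence, 5 s baseline then 140 s kinetic read; Schedule: 17-24 h plating, Fluo-8 75 min 37 °C, 30 min RT; Read-out basis: % activation from peak over basal fluorescence ratio, DMSO-to-PEA scaled.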
zfTRPN1 agonist – zebrafish TRPN1 (NompC) channel agonism; AID 1424; activation, % at 3 µM; hit rate 0.18% among 220,000; HEK293 zebrafish TRPN1-YFP, Fluo-8 calcium fluorescence; 100% = response to 87 µM carbachol;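 active means activation above its plate's cutoff, the mean activation of test wells on that plate plus 3 SD, cut at about 19% in these data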;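 further: 0% = DMSO alone and 100% = 87 µM carbachol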
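Control set: carbachol 87 µM as high control, DMSO as low control; system: HEK293 stable line with zebrafish TRPN1-YFP; read-out: % activation versus carbachol response; detection: intracellular calcium fluorescence with Fluo-8; doses: single test compound dose, 3 µM nominal, 0.3% DMSO; schedule: dye 1 h 37 °C plus 30 min RT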
TAAR1 antagonist – antagonists of human TAAR1; hit rate 1.5% among 360,000; AID 624466; Q96RJ0; CHO RD-HGA16 TAAR1, Fluo-8 calcium fluorescence, antagonist; inhibition, % at 3 µM;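 active means inhibition above a per-plate cutoff, the mean inhibition of test compounds on that plate plus 3 SD, cut at about 49% in these data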;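 further: 0% = DMSO plus EC80 beta-PEA response and 100% = DMSO alone without agonist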
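Material: RD-HGA16 CHO cells with stable hTAAR1 and Gα16; Dosing: single nominal final test compound concentration of 3 µM; Schedule: seeding 17-24 h prior, 75-min 37 °C, 30-min RT dye loading; Detection: kinetic Fluo-8 calcium fluorescence measurement; Measure: % inhibition from peak post-agonist over basal fluorescence ratio; Benchmarks: vehicle and agonist controls.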
TRPML3 agonist – human mucolipin-3 channel agonism | Q8TDD5 | HEK293 TRPML3-YFP, Fluo-8 calcium fluorescence; 100% = the carbachol control signal | activation, % at 3 µM | hit rate 0.29% among 220,000 | AID 1448;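 active means activation above its plate's cutoff, the mean activation of the plate's test wells plus 3 SD, cut at about 12% in these data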;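 further: 0% = DMSO only wells and 100% = carbachol wells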
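system = HEK293 cells stably carrying human TRPML3-YFP | doses = one concentration, 3 µM nominal, 0.3% DMSO | timing = dye loading 1 h 37 °C then 30 min ambient, 125 s read | detection = Fluo-8 calcium dye fluorescence, ex 470-495, em 515-575 nm | benchmarks = high control carbachol 87 µM, low control DMSO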
GPR7 antagonist – blocks human GPR7 receptor signaling | hit rate 1.1% among 290,000 | P48145 | GPR7-expressing cells, fluorescence antagonist assay | inhibition, % at 4.4 µM; in the data active means inhibition above about 16%, passing the limit was not always enough;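 further: cells stimulated with the agonist NPW; 0% = agonist with vehicle and 100% = vehicle without agonist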
Target sequence (P48145 whole entry, looked up): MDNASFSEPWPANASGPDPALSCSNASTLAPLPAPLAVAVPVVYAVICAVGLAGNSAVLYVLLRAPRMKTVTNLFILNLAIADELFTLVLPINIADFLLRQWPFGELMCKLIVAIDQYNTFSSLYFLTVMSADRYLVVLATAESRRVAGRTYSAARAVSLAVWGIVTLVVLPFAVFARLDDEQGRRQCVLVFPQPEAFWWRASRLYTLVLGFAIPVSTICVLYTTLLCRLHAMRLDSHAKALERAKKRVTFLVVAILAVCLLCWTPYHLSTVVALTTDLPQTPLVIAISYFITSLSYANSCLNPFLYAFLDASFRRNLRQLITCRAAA
GPR7 antag conf – confirmation of human GPR7 antagonists. shares compounds with GPR7 antagonist. GPR7-expressing cells, calcium fluorescence antagonist mode. inhibition, % at 4.4 µM. hit rate 52% among 2,400. AID 1952; in the data active means inhibition above about 24%;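 further: stimulated with the GPR7 agonist NPW; 0% = agonist plus vehicle and 100% = vehicle alone without agonist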
MCHR1 antag – antagonizes human MCHR1, a GPR7 antagonist counter-screen | shares compounds with GPR7 antagonist | MCHR1-expressing cells, fluorescence antagonist assay | inhibition, % at 4.4 µM | hit rate 62% among 2,400; in the data active means inhibition above about 22%;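 further: 0% = vehicle with agonist and 100% = vehicle without agonist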
* marks the source's active call; other numbers are inactive results. Shown are actives, neighbours in structure and some others; about 3.4% of the full set was active somewhere.

For COC(=O)C1CC(C(=O)OC)C2C(C(=O)OC)CC(C(=O)OC)C12 (stereo not given) the results were TAAR1 agonist 0.7 and TAAR1 antagonist -1.0.
For Cc1cc(C)c(CSc2ncc(-c3ccc([N+](=O)[O-])cc3)[nH]2)c(C)c1 the results were LANA-H2B inh -3.1, TAAR1 agonist 7.1, zfTRPN1 agonist -0.1, TAAR1 antagonist 59.9*, TRPML3 agonist 0.0, GPR7 antagonist 41.6*, GPR7 antag conf 68.0* and MCHR1 antag 83.2*.
For COCCN1CCCc2nc(-c3ccc(Br)cc3)ccc21 the results were TAAR1 agonist -0.5 and TAAR1 antagonist -17.2.
Screening NS(=O)(=O)c1ccc2nc(NC(=O)Nc3ccc(F)cc3)sc2c1 returned LANA-H2B inh -10.0, TAAR1 agonist 17.1, TAAR1 antagonist 7.7, GPR7 antagonist 33.8*, GPR7 antag conf 50.0* and MCHR1 antag 15.4.
For CC(C)(C)c1cccc(N/C(=C\C(=O)c2ccccc2)c2ccccc2)c1 the results were TAAR1 agonist -0.3 and TAAR1 antagonist -18.5.
Screening COc1cc(-c2csc(N3CCOCC3)n2)cc(OC)c1OC returned LANA-H2B inh 1.4, TAAR1 agonist 6.1, zfTRPN1 agonist -0.9, TAAR1 antagonist 9.2, TRPML3 agonist -0.2 and GPR7 antagonist 2.3.
Screening CCOc1c(Br)cc(/C=C(\C#N)C(=O)NC2CC2)cc1OC returned LANA-H2B inh 0.0, TAAR1 agonist 2.3, TAAR1 antagonist -36.7, GPR7 antagonist 24.2*, GPR7 antag conf 47.3* and MCHR1 antag 41.2*.
`CC(=O)Nn1c(COc2ccccc2C)nc2ccccc2c1=O` gave LANA-H2B inh 3.3, TAAR1 agonist 5.7, zfTRPN1 agonist -0.6, TAAR1 antagonist -1.3, TRPML3 agonist -0.6 and GPR7 antagonist 23.2.
For O=[N+]([O-])c1ccc(N2CCN(c3ccc(F)cc3)CC2)cc1 the results were LANA-H2B inh -3.2, TAAR1 agonist -1.1, TAAR1 antagonist 13.2, GPR7 antagonist 43.9*, GPR7 antag conf 22.9 and MCHR1 antag 37.2*.
Screening CCn1ncc(C2=NOC(C(=O)Nc3ccc(C)cc3)C2)c1C (stereo not given) returned LANA-H2B inh 4.2, TAAR1 agonist 20.1, zfTRPN1 agonist 1.5, TAAR1 antagonist -9.2, TRPML3 agonist 1.6 and GPR7 antagonist 1.7.
For CCOC(=O)N1CCN(C(=O)C[C@H]2C[C@@]3(C(=O)OC)C(=C[C@H](COCc4ccccc4)O[C@@H]3C)N(Cc3ccc4c(c3)OCO4)C2=O)CC1 the results were TAAR1 agonist -2.5 and TAAR1 antagonist -10.2.
CCC(C)c1ccc(C(C)NC(=S)NC2CCCCC2)cc1 (stereo not given) was read as LANA-H2B inh 0.3, TAAR1 agonist 7.5, TAAR1 antagonist 12.3, GPR7 antagonist 46.0*, GPR7 antag conf 19.4 and MCHR1 antag 56.7*.
`Clc1ccc(OCCOCCNCc2ccccc2)cc1Cl` gave LANA-H2B inh -2.3, TAAR1 agonist 22.7, TAAR1 antagonist 25.9, GPR7 antagonist 90.1*, GPR7 antag conf 18.8 and MCHR1 antag 26.8*.
Nc1nc2cc3c(cc2cc1C(=O)NCc1cccnc1)OCO3 was read as TAAR1 agonist 2.0 and TAAR1 antagonist 12.7.
COC(=O)C1=C(C)N(C)C(=NCc2ccc3c(c2)OCO3)NC1c1ccc(C(F)(F)F)cc1 (stereo not given) was read as TAAR1 agonist 15.3 and TAAR1 antagonist 7.1.
Screening COc1ccc(C(=O)CSc2nnc(-c3ccc(C)cc3)o2)cc1 returned LANA-H2B inh 2.4, TAAR1 agonist 5.6, zfTRPN1 agonist -0.1, TAAR1 antagonist 8.0, TRPML3 agonist 0.0 and GPR7 antagonist -11.2.
Screening CN1CCCN(c2ccc([N+](=O)[O-])cc2)CC1 returned LANA-H2B inh 4.2, TAAR1 agonist 6.5, zfTRPN1 agonist 0.6, TAAR1 antagonist -29.5, TRPML3 agonist 0.5 and GPR7 antagonist 17.0.
`CN(Cc1ccccc1)C1=CC(=[N+]2CCCCC2)CC(C)(C)C1` gave LANA-H2B inh 7.5, TAAR1 agonist 0.0, zfTRPN1 agonist -0.4, TAAR1 antagonist -4.4, TRPML3 agonist 0.8, GPR7 antagonist 39.5*, GPR7 antag conf 57.0* and MCHR1 antag 48.4*.
COc1ccc(S(=O)(=O)Nc2ccc3c(c2)OCCO3)cc1OC was read as LANA-H2B inh -1.5, TAAR1 agonist 0.3, TAAR1 antagonist 0.6 and GPR7 antagonist -9.7.
`CCOC(=O)C1CCCN(C(=O)c2cnn3c(C(F)(F)F)cc(-c4ccccc4)nc23)C1` (stereo not given) gave LANA-H2B inh -1.0, TAAR1 agonist 0.9, zfTRPN1 agonist -0.2, TAAR1 antagonist 17.7, TRPML3 agonist -1.6, GPR7 antagonist 25.1*, GPR7 antag conf 14.5 and MCHR1 antag 10.0.
Screening CC(=O)c1cn(CCOc2cc(C)ccc2C)c2ccccc12 returned LANA-H2B inh -0.8, TAAR1 agonist 2.8, TAAR1 antagonist 27.2, GPR7 antagonist 29.2*, GPR7 antag conf 47.2* and MCHR1 antag 67.9*.
`CC(C)=NOCC(=O)Nn1c(COc2c(C)cccc2C)nc2ccccc2c1=O` gave LANA-H2B inh -1.7, TAAR1 agonist 4.3, TAAR1 antagonist 6.4, GPR7 antagonist 25.8*, GPR7 antag conf -15.7 and MCHR1 antag -2.8.
Screening CCOCCCNC(=O)c1cc2c(s1)-c1ccccc1SC2 returned LANA-H2B inh -0.7, TAAR1 agonist 0.9, TAAR1 antagonist -4.2 and GPR7 antagonist -4.7.
`COCc1cc(N2CCNC[C@@H]2C)ccc1N1CCN(Cc2ccccc2)[C@H](C)C1` gave TAAR1 agonist 1.7 and TAAR1 antagonist -6.8.
Cc1noc(C)c1S(=O)(=O)N1CCCc2nc(-c3ccc(F)cc3)ccc21 was read as TAAR1 agonist 1.7 and TAAR1 antagonist 9.8.
For CCC(C)N(Cc1ccc(OC)cc1OC)S(=O)(=O)c1cc(Br)ccc1Br (stereo not given) the results were TAAR1 agonist 0.2 and TAAR1 antagonist 10.9.
For O=C(c1ccco1)N1CCC(c2nc(-c3ccccc3Cl)no2)CC1 the results were LANA-H2B inh 2.6, TAAR1 agonist 15.0, zfTRPN1 agonist 3.1, TAAR1 antagonist 1.4, TRPML3 agonist 0.7, GPR7 antagonist 27.9*, GPR7 antag conf 0.0 and MCHR1 antag 0.5.
